Measurements from ChEMBL document CHEMBL1121949, “Species- or isozyme-specific enzyme inhibitors. 8. Synthesis of disubstituted two-substrate condensation products as inhibitors of rat adenylate kinases” (J Med Chem, 1982).
“And” between values parts separate entries of the source, which are not always exact repeats. Identical values can stand only once.

What was measured:
[1] = molecular target: T1, Adenylate kinase 2, mitochondrial (Rattus norvegicus, UniProt P29410); assay: Inhibitory activity against rat adenylate kinase II was determined in the presence of ATP, competitive inhibition
[2] = Inhibitory potency against AK II was calculated using the equation KM(ATP) / Ki(ATP varied)
[3] = Relative potency inhibitory calculated as the ratio of AK-II/AK-M
[4] = Inhibitory potency against AK M was calculated using the equation KM(ATP) / Ki(ATP varied)
[5] = Inhibitory activity against rat adenylate kinase M (AK-M)isoenzyme in the presence of ATP competitive inhibition
Summary of the method: (§1)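 Rat adenylate kinase isozymes AK II or AK-M were used, with AMP or ATP as the varied substrate. Substrate and inhibitor constants (Ki) came from steady-state kinetics. ATP derivatives, and P1,P5-pentaphosphate derivatives with Ki above 0.10 mM, were added as 1:1 Mg complexes, made by adding MgSO4 to their stock solutions.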

[6] = Inhibitory activity against rat adenylate kinase M (AK-M)isoenzyme in the presence of AMP competitive inhibition
Summary of the method: as §1

[7] = molecular target: T2, Adenylate kinase isoenzyme 1 (Rattus norvegicus, UniProt P39069); assay: Inhibitory activity against rat Adenylate kinase M isoenzyme in the presence of ATP
T2 sequence (P39069 whole entry): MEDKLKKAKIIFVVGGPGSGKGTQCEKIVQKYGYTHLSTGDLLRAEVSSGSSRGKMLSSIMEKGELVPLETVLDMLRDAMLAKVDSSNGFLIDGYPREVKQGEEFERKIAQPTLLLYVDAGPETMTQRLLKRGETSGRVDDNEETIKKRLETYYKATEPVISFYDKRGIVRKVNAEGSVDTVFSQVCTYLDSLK
Summary of the method: as §1

[8] = molecular target: T2, Adenylate kinase isoenzyme 1; assay: Inhibitory activity against rat Adenylate kinase M isoenzyme in the presence of ATP non competitive inhibition
Summary of the method: as §1

[9] = molecular target: T1, Adenylate kinase 2, mitochondrial; assay: Inhibitory activity against rat adenylate kinase II was determined in the presence of AMP, competitive inhibition
Summary of the method: as §1

[10] = molecular target: T1, Adenylate kinase 2, mitochondrial; assay: Inhibitory activity against rat adenylate kinase II was determined in the presence of ATP, non competitive inhibition
Summary of the method: as §1

[11] = molecular target: T1, Adenylate kinase 2, mitochondrial; assay: Inhibitory activity against rat adenylate kinase II was determined in the presence of ATP, competitive inhibition
Summary of the method: as §1

[12] = molecular target: T1, Adenylate kinase 2, mitochondrial; assay: Inhibitory activity against rat adenylate kinase II was determined in the presence of AMP, non competitive inhibition
Summary of the method: as §1

[13] = molecular target: T1, Adenylate kinase 2, mitochondrial; assay: Inhibitory activity against rat adenylate kinase II was determined in the presence of AMP, competitive and non competitive inhibition
Summary of the method: as §1

[14] = molecular target: T2, Adenylate kinase isoenzyme 1; assay: Inhibitory activity against rat Adenylate kinase M isoenzyme in the presence of ATPnon competitive inhibition
Summary of the method: as §1

[15] = molecular target: T2, Adenylate kinase isoenzyme 1; assay: Inhibitory activity against rat Adenylate kinase M isoenzyme in the presence of ATP competitive inhibition
[16] = molecular target: T1, Adenylate kinase 2, mitochondrial; assay: Inhibitory activity against rat adenylate kinase II was determined in the presence of ATP
Summary of the method: as §1

[17] = molecular target: T2, Adenylate kinase isoenzyme 1; assay: Inhibitory activity against rat Adenylate kinase M isoenzyme in the presence of ATP non competitive inhibition
[18] = molecular target: T1, Adenylate kinase 2, mitochondrial; assay: Inhibitory activity against rat adenylate kinase II was determined in the presence of AMP
Summary of the method: as §1

[19] = molecular target: T2, Adenylate kinase isoenzyme 1; assay: Inhibitory activity against rat Adenylate kinase M isoenzyme in the presence of AMP
Summary of the method: as §1

[20] = Inhibitory activity against rat adenylate kinase M (AK-M)isoenzyme in the presence of AMP non competitive
Summary of the method: as §1

[21] = Inhibitory activity against rat adenylate kinase M (AK-M)isoenzyme in the presence of ATP non competitive
Summary of the method: as §1

Compound | Ki [1] | Inhibitory potency [2] | Relative inhibitory potency [3] | Inhibitory potency [4] | also measured
CCSc1nc2c(N)ncnc2n1C1O[C@H](COP(=O)(O)OP(=O)(O)OP(=O)(O)OP(=O)(O)OP(=O)(O)OC[C@H]2OC(n3cnc4c(N)ncnc43)[C@H](O)[C@@H]2O)[C@@H](O)[C@H]1O (stereo partly specified) | 0.06 µM and 0.08 µM | 1120 | 5.9 | 190 | Ki [5]: 3 µM; Ki [6]: 3.5 µM
CCSc1nc2c(N)ncnc2n1[C@@H]1O[C@H](COP(=O)(O)OP(=O)(O)OP(=O)(O)O)[C@@H](O)[C@H]1O | – | – | – | – | Ki [7]: 6100 µM
Nc1ncnc2c1ncn2C1O[C@H](CCP(=O)(O)OP(=O)(O)OP(=O)(O)O)[C@@H](O)[C@H]1O (stereo partly specified) | – | 0.17 | > 1.8 | < 0.095 | Ki [8]: 4000 µM; Ki [9]: 540 µM
Nc1ncnc2c1ncn2[C@@H]1O[C@H](COP(=O)(O)OP(=O)(O)OP(=O)(O)O)[C@@H](O)[C@H]1O [ADENOSINE TRIPHOSPHATE] | – | – | – | – | Ki [8]: 570 µM; Ki [10]: 90 µM
C[C@H](OP(=O)(O)OP(=O)(O)OP(=O)(O)O)[C@H]1OC(n2cnc3c(N)ncnc32)[C@H](O)[C@@H]1O (stereo partly specified) | – | 0.045 | – | < 0.21 | Ki [11]: 2000 µM; Ki [8]: 1800 µM
CCSc1nc2c(N)ncnc2n1C1O[C@H](COP(=O)(O)OP(=O)(O)OP(=O)(O)OP(=O)(O)OP(=O)(O)O[C@H](C)[C@H]2OC(n3cnc4c(N)ncnc43)[C@H](O)[C@@H]2O)[C@@H](O)[C@H]1O (stereo partly specified) | 1.5 µM | 60 | 3.3 | 18.4 | Ki [5]: 31 µM; Ki [6]: 31 µM; Ki [12]: 2.8 µM
CCC[C@@H](OP(=O)(O)OP(=O)(O)OP(=O)(O)OP(=O)(O)OP(=O)(O)OC[C@H]1OC(n2c(SCC)nc3c(N)ncnc32)[C@H](O)[C@@H]1O)[C@H]1OC(n2cnc3c(N)ncnc32)[C@H](O)[C@@H]1O (stereo partly specified) | 52 µM | 1.7 | 0.36 | 4.8 | Ki [5]: 120 µM; Ki [13]: 63 µM; Ki [6]: 160 µM
CCC[C@@H](OP(=O)(O)OP(=O)(O)OP(=O)(O)O)[C@H]1OC(n2cnc3c(N)ncnc32)[C@H](O)[C@@H]1O (stereo partly specified) | 450 µM | 0.2 | > 2.4 | < 0.084 | Ki [14]: 4500 µM
CCC[C@H](OP(=O)(O)OP(=O)(O)OP(=O)(O)O)[C@H]1OC(n2cnc3c(N)ncnc32)[C@H](O)[C@@H]1O (stereo partly specified) | – | 0.2 | 0.11 | 1.9 | Ki [11]: 450 µM; Ki [15]: 300 µM
C[C@@H](OP(=O)(O)OP(=O)(O)OP(=O)(O)O)[C@H]1OC(n2cnc3c(N)ncnc32)[C@H](O)[C@@H]1O (stereo partly specified) | – | – | 0.13 | – | Ki [16]: 2200 µM; Ki [7]: 1800 µM
Nc1ncnc2c1ncn2[C@@H]1O[C@H](CO)[C@@H](O)[C@H]1O [ADENOSINE] | – | – | – | – | Ki [17]: 82000 µM; Ki [12]: 92000 µM; Ki [10]: 87000 µM
Nc1ncnc2c1ncn2[C@@H]1O[C@H](COP(=O)(O)O)[C@@H](O)[C@H]1O [ADENOSINE PHOSPHATE] | – | – | – | – | Ki [18]: 80 µM; Km [19]: 580 µM
CCSc1nc2c(N)ncnc2n1C1O[C@H](COP(=O)(O)OP(=O)(O)OP(=O)(O)OP(=O)(O)OP(=O)(O)OC[C@H]2OC(n3c(SCC)nc4c(N)ncnc43)[C@H](O)[C@@H]2O)[C@@H](O)[C@H]1O (stereo partly specified) | 10 µM and 6.4 µM | 14 | > 22 | < 0.63 | Ki [20]: 900 µM; Ki [21]: 600 µM
